Experimental data: ChEMBL document CHEMBL1128301, “Cephalosporin derivatives of doxorubicin as prodrugs for activation by monoclonal antibody-beta-lactamase conjugates” (J Med Chem, 1995)

Legend:
Format in all cases: functional, cell-based
[1] = system: H2981 cell line; test: Escherichia coli TEM-1 beta-lactamase (ECbL) enzyme concentration required to achieve an IC50 value of compound on H2981 lung adenocarcinoma cells; settings: Homo sapiens
Procedure, shortened: (§1)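 H2981 cells were plated at 4000 or 8000/well and allowed to adhere 18 h at 37 °C. Prodrug was held fixed at 1 μM while β-lactamase was titrated. After 1 h at 37 °C, cells were washed and incubated 18 h. A [³H]thymidine pulse (1 μCi/well) followed, 6 h or 18 h depending on seeding.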

[2] = system: H2981 cell line; test: Concentration resulting in 50% incorporation of [3H]thymidine compared to untreated control cells on H2981 human lung adenocarcinoma cells in the absence of Enterobacter cloacae P99 beta-lactamase (ECIbL); settings: H2981, 1 h
Procedure, shortened: (§2)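 H2981 cells in IMDM/10% FBS were seeded at 4000 or 8000 per well and left 18 h at 37 °C. Drug, ±EClbL, was given in RPMI/10% FBS over a concentration range for 1 h at 37 °C, then washed off and cells kept 18 h. [³H]thymidine (1 μCi/well) was pulsed 6 h (8000 cells) or 18 h (4000 cells).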

[3] = system: H2981 cell line; test: Bacillus cereus beta-lactamase (BCbL) enzyme concentration required to achieve an IC50 value of compound on H2981 lung adenocarcinoma cells; settings: Homo sapiens; procedure, shortened: as §1
[4] = system: H2981 cell line; test: Concentration resulting in 50% incorporation of [3H]thymidine compared to untreated control cells on H2981 human lung adenocarcinoma cells in the presence of doxorubicin; settings: H2981, 1 h; procedure, shortened: as §2
[5] = system: H2981 cell line; test: Concentration resulting in 50% incorporation of [3H]thymidine compared to untreated control cells on H2981 human lung adenocarcinoma cells in the presence of 10 ug/mL Enterobacter cloacae P99 beta-lactamase (ECIbL); settings: H2981, 1 h; procedure, shortened: as §2
[6] = system: H2981 cell line; test: Enterobacter cloacae P99 beta-lactamase (ECIbL) enzyme concentration required to achieve an IC50 value of compound on H2981 lung adenocarcinoma cells; settings: Homo sapiens; procedure, shortened: as §1
[7] = system: H2981 cell line; test: Cytotoxicity on H2981 Human lung adenocarcinoma cells.; procedure, shortened: as §2

| Compound | IC50 [1] [nM] | IC50 [2] [nM] | IC50 [3] [nM] | IC50 [4] [nM] | IC50 [5] [nM] | IC50 [6] [nM] | IC50 [7] [nM] |
| --- | --- | --- | --- | --- | --- | --- | --- |
| COc1cccc2c1C(=O)c1c(O)c3c(c(O)c1C2=O)C[C@@](O)(C(=O)CO)C[C@@H]3OC1CC(NC(=O)OCC2=C(C(=O)O)N3C(=O)[C@@H](NC(=O)CCCC(=O)O)[C@H]3SC2)C(O)C(C)O1 (some centres not stated) | 6.5 | 21900 | 1.13 | 480 | 470 | 0.039 | – |
| COc1cccc2c1C(=O)c1c(O)c3c(c(O)c1C2=O)C[C@@](O)(C(=O)CO)C[C@@H]3OC1CC(NC(=O)OCC2=C(C(=O)O)N3C(=O)[C@@H](NC(=O)C(c4ccccc4)S(=O)(=O)O)[C@H]3SC2)C(O)C(C)O1 (some centres not stated) | 22.7 | 14800 | 0.39 | 560 | 470 | 5.65 | – |
| COc1cccc2c1C(=O)c1c(O)c3c(c(O)c1C2=O)C[C@@](O)(C(=O)CO)C[C@@H]3OC1CC(NC(=O)OCC2=C(C(=O)O)N3C(=O)[C@@H](NC(=O)Cc4ccccc4)[C@H]3SC2)C(O)C(C)O1 (some centres not stated) | 0.68 | 7400 | 0.25 | 550 | 750 | 0.012 | – |
| COc1cccc2c1C(=O)c1c(O)c3c(c(O)c1C2=O)C[C@@](O)(C(=O)CO)C[C@@H]3O[C@H]1C[C@H](N)[C@H](O)[C@H](C)O1 [DOXORUBICIN] | – | – | – | – | – | – | 500 |
| COc1cccc2c1C(=O)c1c(O)c3c(c(O)c1C2=O)C[C@@](O)(C(=O)CO)C[C@@H]3OC1CC(NC(=O)OCC2=C(C(=O)O)N3C(=O)[C@@H](N)[C@H]3SC2)C(O)C(C)O1 (some centres not stated) | 185 | 8200 | 24.9 | 460 | 430 | 9.86 | – |
| COc1cccc2c1C(=O)c1c(O)c3c(c(O)c1C2=O)C[C@@](O)(C(=O)CO)C[C@@H]3OC1CC(NC(=O)OCC2=C(C(=O)O)N3C(=O)[C@@H](NC(=O)CSC4OC(CO)C(O)C(O)C4O)[C@H]3SC2)C(O)C(C)O1 (some centres not stated) | 1.13 | 2500 | 1.58 | 460 | 450 | 0.13 | – |
| COc1cccc2c1C(=O)c1c(O)c3c(c(O)c1C2=O)C[C@@](O)(C(=O)CO)C[C@@H]3OC1CC(NC(=O)OCC2=C(C(=O)O)N3C(=O)[C@@H](NC(=O)Cc4cccs4)[C@H]3SC2)C(O)C(C)O1 (some centres not stated) | 0.25 | 10300 | 0.21 | 560 | 550 | 0.024 | – |
